A word on the logP: it is the decadic logarithm of the partition coefficient of the neutral form, usually between octanol and water. Broadly, the Kp is the ratio of the level in a tissue or fluid to that in plasma or blood.

The structures appear in SMILES notation. Activity calls are given as the source filed them. The calls are words filed in the database; no cut-off is given here.

The target in data set [1] is Beta-secretase 1 (Homo sapiens) (UniProt P56817). The data set can be described thus: Inhibition of BACE1 at pH 6.5. In a few lines:
(§1)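 Enzymatic BACE-1 inhibition assay run at the pH given in each line. Potency is reported as the inflection point (IP), in nM.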

Data set [2] shares this target. The data set can be described thus: Inhibition of BACE1-mediated production of secreted beta-secretase amino terminal fragment. Summed up: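 Cell-based sAPP_NF assay: cells express APP carrying the NF mutation, and secreted sAPP is the read-out. IC50 is given as mean ± deviation.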
A short description of data set [3]: Plasma concentration in Rhesus monkey at 15 mg/kg, po co-administered with CYP inhibitor ritonavir 10 mg/kg, po after 4 hrs. In kind it is ADME, organism-based, Macaca mulatta. Summed up:
(§2)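 In a satellite PK experiment, rhesus monkeys (n = 3) received the test article at the stated dose together with 10 mpk ritonavir. Plasma levels (µM) were measured at 4 h and 24 h and averaged with standard deviations. Values below the limit of quantitation are marked BLQ.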

For another data set, the species on record is Mus musculus. As to the kind of experiment: Inhibition of mouse P-glycoprotein assessed as PGP ratio.
Data set [4] concerns the target ATP-dependent translocase ABCB1 (Homo sapiens, UniProt P08183). The data set can be described thus: Inhibition of human P-glycoprotein assessed as PGP ratio.
Data set [5] can be described thus: Plasma concentration in Rhesus monkey at 15 mg/kg, po co-administered with CYP inhibitor ritonavir 10 mg/kg, po after 24 hrs. The format is ADME, organism-based, Macaca mulatta. In a few lines: as §2
A short description of data set [6]: Plasma concentration in Rhesus monkey at 5 mg/kg, po co-administered with CYP inhibitor ritonavir 10 mg/kg, po after 4 hrs. In kind it is ADME, organism-based, Macaca mulatta. Summed up: as §2
Data set [7] deals with Rhesus monkey. The data set can be described thus: Reduction in CSF amyloid beta40 level in cisterna magna ported Rhesus monkey at 5 mg/kg, po co-administered with CYP inhibitor ritonavir 10 mg/kg, po measured after 4 hrs by sandwich ELISA. In kind it is functional, organism-based. The note with it: Macaca mulatta.
Data set [8] relates to Rhesus monkey. The data set can be described thus: Reduction in CSF amyloid beta42 level in cisterna magna ported Rhesus monkey at 15 mg/kg, po co-administered with CYP inhibitor ritonavir 10 mg/kg, po measured after 4 hrs by sandwich ELISA. The format is functional, organism-based. To be noted: Macaca mulatta. Background: An ELISA detects its analyte on a solid surface through an enzyme-linked reagent.

In data set [9] the test system is Rhesus monkey. The data set can be described thus: Plasma concentration in Rhesus monkey at 5 mg/kg, po co-administered with CYP inhibitor ritonavir 10 mg/kg, po after 24 hrs. In kind it is ADME, organism-based, Macaca mulatta. The note with it: in vivo, BLD = below limit of detection. In a few lines:
as §2

The test system of data set [10] is Rhesus monkey. The data set can be described thus: Reduction in CSF soluble APPbeta level in cisterna magna ported Rhesus monkey at 15 mg/kg, po co-administered with CYP inhibitor ritonavir 10 mg/kg, po measured after 4 hrs by sandwich ELISA. The format is functional, organism-based. The note with it: Macaca mulatta.
Data set [11] deals with Rhesus monkey. The data set can be described thus: Reduction in CSF amyloid beta40 level in cisterna magna ported Rhesus monkey at 15 mg/kg, po co-administered with CYP inhibitor ritonavir 10 mg/kg, po measured after 24 hrs by sandwich ELISA. The note with it: Macaca mulatta. In kind it is functional, organism-based.
The subject of data set [12] is Rhesus monkey. As to the kind of experiment: Reduction in CSF amyloid beta42 level in cisterna magna ported Rhesus monkey at 15 mg/kg, po co-administered with CYP inhibitor ritonavir 10 mg/kg, po measured after 4 hrs by sandwich ELISA. To be noted: Macaca mulatta.
Data set [13] concerns Rhesus monkey. The data set can be described thus: Reduction in CSF amyloid beta40 level in cisterna magna ported Rhesus monkey at 15 mg/kg, po co-administered with CYP inhibitor ritonavir 10 mg/kg, po measured after 4 hrs by sandwich ELISA. To be noted: Macaca mulatta. The format is functional, organism-based.
Data set [14] is described as follows: Partition coefficient, log P of the compound. The format is physicochemical. To be noted: octanol/water.
Data set [15] can be described thus: Ratio of drug level in brain to plasma in transgenic mouse at 30 mg/kg, ip. The note with it: brain and plasma.
In data set [16] the test system is Rhesus monkey. The data set can be described thus: Reduction in CSF soluble APPbeta level in cisterna magna ported Rhesus monkey at 15 mg/kg, po co-administered with CYP inhibitor ritonavir 10 mg/kg, po measured after 4 hrs by sandwich ELISA. To be noted: Macaca mulatta.
Data set [17] has as its target Beta-secretase 1 (Homo sapiens) (UniProt P56817). The data set can be described thus: Inhibition of BACE1 at pH 4.5. In a few lines: as §1

Sequence of Beta-secretase 1 (Homo sapiens) (P56817 whole entry): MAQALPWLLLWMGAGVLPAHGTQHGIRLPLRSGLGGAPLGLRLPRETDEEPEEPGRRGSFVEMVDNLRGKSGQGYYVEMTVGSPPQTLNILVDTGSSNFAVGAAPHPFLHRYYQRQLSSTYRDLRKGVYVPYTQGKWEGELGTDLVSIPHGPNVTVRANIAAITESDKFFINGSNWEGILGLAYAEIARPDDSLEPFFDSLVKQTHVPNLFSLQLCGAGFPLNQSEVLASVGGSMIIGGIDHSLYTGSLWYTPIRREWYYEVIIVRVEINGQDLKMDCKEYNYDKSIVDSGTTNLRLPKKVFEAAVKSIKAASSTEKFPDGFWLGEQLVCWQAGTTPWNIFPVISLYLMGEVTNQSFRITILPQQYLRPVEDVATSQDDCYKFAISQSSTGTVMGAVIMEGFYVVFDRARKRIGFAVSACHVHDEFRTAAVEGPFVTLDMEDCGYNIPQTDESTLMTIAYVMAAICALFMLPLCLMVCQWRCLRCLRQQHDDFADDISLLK
Sequence of ATP-dependent translocase ABCB1 (P08183 whole entry): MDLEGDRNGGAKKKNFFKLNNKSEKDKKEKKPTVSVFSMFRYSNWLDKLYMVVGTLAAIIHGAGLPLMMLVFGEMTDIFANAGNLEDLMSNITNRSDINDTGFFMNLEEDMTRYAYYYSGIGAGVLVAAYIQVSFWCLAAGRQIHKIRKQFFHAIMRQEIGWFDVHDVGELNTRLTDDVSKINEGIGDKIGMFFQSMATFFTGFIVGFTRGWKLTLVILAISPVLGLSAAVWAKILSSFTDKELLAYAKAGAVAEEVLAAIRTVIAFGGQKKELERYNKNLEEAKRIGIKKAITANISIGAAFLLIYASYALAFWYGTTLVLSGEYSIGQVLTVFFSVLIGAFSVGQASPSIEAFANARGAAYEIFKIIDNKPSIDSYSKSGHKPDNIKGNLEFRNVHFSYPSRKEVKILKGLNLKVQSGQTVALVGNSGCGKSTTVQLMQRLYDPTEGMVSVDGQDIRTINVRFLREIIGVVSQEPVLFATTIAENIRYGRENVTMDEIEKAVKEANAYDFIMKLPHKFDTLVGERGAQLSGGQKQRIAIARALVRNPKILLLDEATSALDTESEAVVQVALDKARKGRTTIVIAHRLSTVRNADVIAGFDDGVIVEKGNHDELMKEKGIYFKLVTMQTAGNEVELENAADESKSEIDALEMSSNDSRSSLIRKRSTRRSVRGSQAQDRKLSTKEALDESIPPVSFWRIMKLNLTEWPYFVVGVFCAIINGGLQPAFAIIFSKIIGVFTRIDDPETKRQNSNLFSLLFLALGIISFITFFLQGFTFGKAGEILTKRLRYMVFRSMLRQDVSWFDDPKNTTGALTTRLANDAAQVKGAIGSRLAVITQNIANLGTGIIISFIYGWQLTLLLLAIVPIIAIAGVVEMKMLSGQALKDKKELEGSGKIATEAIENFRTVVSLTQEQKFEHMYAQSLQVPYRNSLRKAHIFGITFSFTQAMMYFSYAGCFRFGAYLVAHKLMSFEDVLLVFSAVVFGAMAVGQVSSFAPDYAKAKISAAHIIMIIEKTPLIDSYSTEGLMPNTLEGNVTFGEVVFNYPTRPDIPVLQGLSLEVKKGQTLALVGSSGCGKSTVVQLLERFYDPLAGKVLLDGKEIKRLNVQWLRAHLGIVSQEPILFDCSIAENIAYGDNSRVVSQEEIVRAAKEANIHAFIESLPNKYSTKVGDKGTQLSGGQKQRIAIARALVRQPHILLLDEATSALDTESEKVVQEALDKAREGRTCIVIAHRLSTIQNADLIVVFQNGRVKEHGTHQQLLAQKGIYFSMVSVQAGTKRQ

Molecule `COCCN(C[C@H]1C[C@@H]1C)c1cc(-c2nnc([C@](C)(N)Cc3ccc(OC)nc3)o2)c(Cl)c(N(C)S(C)(=O)=O)n1` displayed an IP in [1] of 1400 nM.

On to `COCCN(C[C@H]1C[C@@H]1C)c1cc(-c2nnc([C@](C)(N)Cc3ccccc3Cl)o2)c(Cl)c(N(C)S(C)(=O)=O)n1`, for which the results for the IP in [1] and in data set [2] were 340 nM and > 6700 nM, respectively.

Take `COCCN(C[C@H]1C[C@@H]1C)c1cc(-c2nnc([C@](C)(N)Cc3ccc(OC)cc3)o2)c(Cl)c(N(C)S(C)(=O)=O)n1`: the IP was 180 nM in [1] and 4300 nM in data set [2].

Turning to `CCCC[C@@](C)(N)c1nnc(-c2cc(N(CCOC)C[C@H]3C[C@@H]3C)nc(N(C)S(C)(=O)=O)c2Cl)o1`, the IP in [1] is 1300 nM; in [2] it was > 2200 nM.

As to `COCCN(C[C@H]1C[C@@H]1C)c1cc(-c2nnc([C@](C)(N)Cc3ncco3)o2)c(Cl)c(N(C)S(C)(=O)=O)n1`, the IP in [1] is 49000 nM.

Take `COCCN(C[C@H]1C[C@@H]1C)c1cc(-c2nnc([C@](C)(N)Cc3cccc(Cl)c3)o2)c(Cl)c(N(C)S(C)(=O)=O)n1`: the IP was 65 nM in [1] and 4320 nM in data set [2].

`COCCN(C[C@H]1C[C@@H]1C)c1cc(-c2nnc([C@](C)(N)Cc3ccc(Br)cc3Br)o2)c(Cl)c(N(C)S(C)(=O)=O)n1`: the IP in data set [1] was > 600000 nM.

In the case of `COCCN(C[C@H]1C[C@@H]1C)c1cc(-c2nnc([C@](C)(N)Cc3ccnc(OC)c3)o2)c(Cl)c(N(C)S(C)(=O)=O)n1`, in data set [1], the IP stood at 9900 nM.

With `COCCN(C[C@H]1C[C@@H]1C)c1cc(-c2nnc([C@](C)(N)Cc3ccco3)o2)c(Cl)c(N(C)S(C)(=O)=O)n1`, the values for the IP in data set [1] and in data set [2] were 375 nM and 3190 nM, respectively.

Consider `COCCN(C[C@H]1C[C@@H]1C)c1cc(-c2nnc([C@](C)(N)Cc3cccc(F)c3)o2)c(Cl)c(N(C)S(C)(=O)=O)n1`, for which the values for the IP in [1] and in data set [2] were 17 nM and 304 nM, respectively.

`COCCN(C[C@H]1C[C@@H]1C)c1cc(-c2nnc([C@](C)(N)Cc3cc(Br)c(F)cc3Br)o2)c(Cl)c(N(C)S(C)(=O)=O)n1` came in with an IP in data set [1] of 29000 nM.

For `COCCN(C[C@H]1C[C@@H]1C)c1cc(-c2nnc([C@](C)(N)Cc3ccc(F)cc3)o2)c(Cl)c(N(C)S(C)(=O)=O)n1`, the concentration at 4 h in data set [3] was 2340 nM; in [6], 1310 nM. For the same molecule, the Ratio in the data set listed under Mus musculus came to 1.9; in [4], 1.1. In addition, the IP in data set [1] stood at 2 nM; in data set [2], 15 nM. In addition, the concentration at 24 h in data set [5] stood at 30 nM. The result in the data set on Rhesus monkey [7], in the data set with Rhesus monkey [8] and with Rhesus monkey [10] was Active. Also, the Cp result in the data set with Rhesus monkey [9] was “BLD”.

Consider `COCCN(C[C@H]1C[C@@H]1C)c1cc(-c2nnc([C@](C)(N)Cc3cccc(OC)c3)o2)c(Cl)c(N(C)S(C)(=O)=O)n1`, for which the IP in data set [1] worked out at 1500 nM.

The molecule `COCCN(C[C@H]1C[C@@H]1C)c1cc(-c2nnc([C@](C)(N)Cc3ccccc3OC)o2)c(Cl)c(N(C)S(C)(=O)=O)n1` yielded an IP in [1] of 3500 nM.

With `COCCN(C[C@H]1C[C@@H]1C)c1cc(-c2nnc([C@](C)(N)Cc3ccc(Cl)cc3)o2)c(Cl)c(N(C)S(C)(=O)=O)n1`, the IP is 4 nM in [1] and 320 nM in data set [2].

For the molecule `COCCN(C[C@H]1C[C@@H]1C)c1cc(-c2nnc([C@](C)(N)Cc3ccccc3F)o2)c(Cl)c(N(C)S(C)(=O)=O)n1`, the figures for the IP in data set [1] and in data set [2] were 15 nM and 195 nM, respectively.

Regarding `COCCN(C[C@H]1C[C@@H]1C)c1cc(-c2nnc([C@](C)(N)Cc3ccccc3)o2)c(Cl)c(N(C)S(C)(=O)=O)n1`, the result in the data set on Rhesus monkey [11], in the data set on Rhesus monkey [12], in the data set on Rhesus monkey [13] and in the data set with Rhesus monkey [16] was Active. Besides, the concentration at 4 h in data set [3] came out at 3360 nM. Besides, the Ratio in the data set listed under Mus musculus was determined as 2.3; in data set [4] it was 1.9. Moreover, the logP in data set [14] is > 3.2. In addition, the IP was 5 nM in [1], 46 nM in [2] and 0.4 nM in [17]. The concentration at 24 h in [5] came to 100 nM. Moreover, in data set [15], the Kp came to 9.

Take `COCCN(C[C@H]1C[C@@H]1C)c1cc(-c2nnc([C@](C)(N)Cc3ccc4c(c3)OCO4)o2)c(Cl)c(N(C)S(C)(=O)=O)n1`: the IP in data set [1] stood at 119 nM; in [2] it was 1100 nM.

For `COCCN(C[C@H]1C[C@@H]1C)c1cc(-c2nnc([C@](C)(N)Cc3ccoc3)o2)c(Cl)c(N(C)S(C)(=O)=O)n1`, the IP in [1] was determined as 142 nM; in data set [2], 1930 nM.
